From ChEMBL document CHEMBL4680121, “Development of (4-methoxyphenyl)-1H-tetrazol-5-amine regioisomers as a new class of selective antitubercular agents” (Eur J Med Chem, 2020)
pIC50: −log10 of the molar value. In brackets after ≈: the same amount, converted by molar mass.

Assays:
[1] = system: Klebsiella pneumoniae; assay: Antibacterial activity against Klebsiella pneumoniae ATCC 10031 assessed as bacterial growth inhibition measured after 18 hrs by two-fold serial microdilution method; format: functional
In short: (§1)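 Two-fold serial broth microdilution in MH II medium following modified CLSI procedures. Compounds were dissolved in DMSO and diluted in medium to at most 1% solvent, tested from 0.03125 to 512 μg/ml. Final inoculum 10^6 CFU/ml. MIC was taken as the lowest concentration with no visible growth after 18 h at 35 °C.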

[2] = system: Mycobacterium kansasii; assay: Antibacterial activity against Mycobacterium kansasii assessed as inhibition of microbial growth incubated for 1 week by MABA method; format: functional; settings: 168 h, time 1 weeks
In short: (§2)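 Microplate Alamar Blue assay using two-fold serial microdilution in Middlebrook 7H9 broth with 10% OADC, compounds 0.125–512 µg/ml from DMSO stocks. Inoculum came from fresh LJ culture, was adjusted to McFarland 1 and diluted 1:20. Plates were incubated 1 week at 37 °C, Alamar blue was added and plates were re-incubated 24 h. MIC was the lowest concentration preventing the blue-to-pink change. Each plate carried growth and sterile controls.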

[3] = system: Mycobacterium tuberculosis; assay: Antitubercular activity against Mycobacterium tuberculosis Spec.192 assessed as inhibition of microbial growth incubated for 1 week by MABA method; format: functional; settings: Mycobacterium tuberculosis, 192, 168 h; time 1 weeks
In short: (§3)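 Microplate Alamar Blue assay in Middlebrook 7H9 broth with 10% OADC. Inoculum from fresh LJ culture was adjusted to McFarland 1 and diluted 1:20. DMSO stocks were two-fold serially diluted to final 0.125–512 µg/ml, with growth and sterile controls. Plates ran 1 week at 37 °C, then Alamar blue was added for 24 h. MIC is the lowest concentration preventing the blue-to-pink change.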

[4] = system: Mycobacterium intracellulare; assay: Antimycobacterial activity against Mycobacterium intracellulare assessed as inhibition of microbial growth incubated for 1 week by MABA method; format: functional; settings: 168 h, time 1 weeks; in short: as §2
[5] = system: Mycobacterium xenopi; assay: Antibacterial activity against Mycobacterium xenopi assessed as inhibition of microbial growth incubated for 1 week by MABA method; format: functional; settings: 168 h, time 1 weeks; in short: as §2
[6] = system: Mycobacterium scrofulaceum; assay: Antibacterial activity against Mycobacterium scrofulaceum assessed as inhibition of microbial growth incubated for 1 week by MABA method; format: functional; settings: 168 h, time 1 weeks; in short: as §2
[7] = system: Mycobacterium tuberculosis; assay: Antitubercular activity against Mycobacterium tuberculosis H37Rv ATCC 25618 assessed as inhibition of microbial growth incubated for 1 week by MABA method; format: functional; settings: H37Rv ATCC 25618, 168 h, time 1 weeks; in short: as §3
[8] = system: Staphylococcus epidermidis; assay: Antibacterial activity against Staphylococcus epidermidis ATCC 35984/RP62A assessed as bacterial growth inhibition measured after 18 hrs by two-fold serial microdilution method; format: functional; in short: as §1
[9] = system: Mycobacterium avium; assay: Antimycobacterial activity against Mycobacterium avium assessed as inhibition of microbial growth incubated for 1 week by MABA method; format: functional; settings: 168 h, time 1 weeks; in short: as §3
[10] = system: Proteus vulgaris; assay: Antibacterial activity against Proteus vulgaris NCTC 4635 assessed as bacterial growth inhibition measured after 18 hrs by two-fold serial microdilution method; format: functional; in short: as §1
[11] = system: HaCaT; assay: Cytotoxicity against human HaCaT cells assessed as reduction in cell viability at 100 uM measured after 72 hrs by MTT assay; format: cell-based
In short: (§4)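 MTT viability assay on cells grown in DMEM with 10% heat-inactivated FBS, penicillin/streptomycin and 20 mM HEPES at 37 °C/5% CO2. Cells were seeded at 1×10^4 per well and allowed to adhere for 24 h, then the medium was refreshed. Compounds were added at 20–140 μM for 72 h at 37 °C, followed by MTT (0.5 mg/mL in serum-free medium) for 4 h. Untreated cells served as control. IC50 is the concentration giving 50% growth inhibition versus control.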

[12] = system: Staphylococcus epidermidis; assay: Antibacterial activity against Staphylococcus epidermidis ATCC 1457 assessed as bacterial growth inhibition measured after 18 hrs by two-fold serial microdilution method; format: functional; in short: as §1
[13] = system: Staphylococcus epidermidis; assay: Antibacterial activity against Staphylococcus epidermidis ATCC 12228 assessed as bacterial growth inhibition measured after 18 hrs by two-fold serial microdilution method; format: functional; in short: as §1
[14] = system: V79; assay: Cytotoxicity against Chinese Hamster V79 cells assessed as reduction in cell viability at 100 uM measured after 72 hrs by MTT assay; format: cell-based, Cricetulus griseus; settings: v79, 72 h; in short: as §4
[15] = system: Escherichia coli; assay: Antibacterial activity against Escherichia coli ATCC 25922 assessed as bacterial growth inhibition measured after 18 hrs by two-fold serial microdilution method; format: functional; in short: as §1
[16] = system: Staphylococcus aureus; assay: Antibacterial activity against Staphylococcus aureus ATCC 6538 assessed as bacterial growth inhibition measured after 18 hrs by two-fold serial microdilution method; format: functional; in short: as §1
[17] = system: HaCaT; assay: Cytotoxicity against human HaCaT cells assessed as reduction in cell viability measured after 72 hrs by MTT assay; format: cell-based; in short: as §4
[18] = system: V79; assay: Cytotoxicity against Chinese Hamster V79 cells assessed as reduction in cell viability measured after 72 hrs by MTT assay; format: cell-based; settings: Cricetulus griseus, V79, 72 h; in short: as §4
[19] = system: Staphylococcus aureus; assay: Antibacterial activity against Staphylococcus aureus NCTC 4163 assessed as bacterial growth inhibition measured after 18 hrs by two-fold serial microdilution method; format: functional; in short: as §1
[20] = system: Mycolicibacterium fortuitum; assay: Antibacterial activity against Mycobacterium fortuitum assessed as inhibition of microbial growth incubated for 1 week by MABA method; format: functional; settings: 168 h, time 1 weeks; in short: as §2
[21] = system: Pseudomonas aeruginosa; assay: Antibacterial activity against Pseudomonas aeruginosa PAO1 assessed as bacterial growth inhibition measured after 18 hrs by two-fold serial microdilution method; format: functional; in short: as §1
[22] = system: Pseudomonas aeruginosa; assay: Antibacterial activity against Pseudomonas aeruginosa NCTC 6749 assessed as bacterial growth inhibition measured after 18 hrs by two-fold serial microdilution method; format: functional; in short: as §1

Compound	MIC [1]	MIC [2]	MIC [3]	MIC [4]	MIC [5]	MIC [6]	MIC [7]	MIC [8]	MIC [10]	Activity [11]	MIC [12]	MIC [13]	Activity [14]	MIC [15]	MIC [16]	pIC50 [17]	pIC50 [18]	MIC [19]	MIC [21]	MIC [22]	also measured
COc1ccc(-n2nnnc2Nc2ccccc2Br)cc1	> 256 µg/mL	512 µg/mL	64 µg/mL	128 µg/mL	512 µg/mL	256 µg/mL	64 µg/mL	256 µg/mL (≈ 739 µM)	> 256 µg/mL	Non-Toxic	256 µg/mL (≈ 739 µM)	128 µg/mL (≈ 370 µM)	Non-Toxic	> 256 µg/mL	256 µg/mL (≈ 739 µM)	3.86	3.62	256 µg/mL (≈ 739 µM)	> 256 µg/mL	> 256 µg/mL	MIC [9]: 256 µg/mL; MIC [20]: 256 µg/mL
COc1ccc(-n2nnnc2Nc2ccccc2F)cc1	> 256 µg/mL		16 µg/mL				16 µg/mL	> 256 µg/mL	> 256 µg/mL	Non-Toxic	> 256 µg/mL	> 256 µg/mL	Non-Toxic	> 256 µg/mL	> 256 µg/mL	3.95	3.94	> 256 µg/mL	> 256 µg/mL	> 256 µg/mL	
COc1ccc(-n2nnnc2Nc2cccc(Cl)c2)cc1	> 256 µg/mL	512 µg/mL	32 µg/mL	128 µg/mL	> 512 µg/mL	512 µg/mL	32 µg/mL	> 256 µg/mL	> 256 µg/mL	Non-Toxic	> 256 µg/mL	> 256 µg/mL	Non-Toxic	> 256 µg/mL	> 256 µg/mL	3.85	3.62	> 256 µg/mL	> 256 µg/mL	> 256 µg/mL	MIC [9]: 256 µg/mL; MIC [20]: 256 µg/mL
COc1ccc(-n2nnnc2Nc2ccccc2Cl)cc1	> 256 µg/mL	512 µg/mL	8 µg/mL	128 µg/mL	512 µg/mL	32 µg/mL	8 µg/mL	256 µg/mL (≈ 848 µM)	64 µg/mL (≈ 212 µM)	Non-Toxic	64 µg/mL (≈ 212 µM)	128 µg/mL (≈ 424 µM)	Non-Toxic	> 256 µg/mL	32 µg/mL (≈ 106 µM)	3.87	3.61	32 µg/mL (≈ 106 µM)	> 256 µg/mL	> 256 µg/mL	MIC [9]: 128 µg/mL; MIC [20]: 256 µg/mL
COc1ccc(-n2nnnc2Nc2ccc(Cl)cc2)cc1	> 256 µg/mL	> 512 µg/mL	16 µg/mL	32 µg/mL	512 µg/mL	> 512 µg/mL	16 µg/mL	128 µg/mL (≈ 424 µM)	128 µg/mL (≈ 424 µM)	Non-Toxic	128 µg/mL (≈ 424 µM)	64 µg/mL (≈ 212 µM)	Non-Toxic	> 256 µg/mL	128 µg/mL (≈ 424 µM)	3.84	3.61	128 µg/mL (≈ 424 µM)	> 256 µg/mL	> 256 µg/mL	MIC [9]: > 512 µg/mL; MIC [20]: > 512 µg/mL
COc1ccc(Nc2nnnn2-c2ccccc2F)cc1	256 µg/mL (≈ 897 µM)	256 µg/mL	16 µg/mL	128 µg/mL	128 µg/mL	32 µg/mL	16 µg/mL	64 µg/mL (≈ 224 µM)	256 µg/mL (≈ 897 µM)	Non-Toxic	64 µg/mL (≈ 224 µM)	64 µg/mL (≈ 224 µM)	Non-Toxic	256 µg/mL (≈ 897 µM)	64 µg/mL (≈ 224 µM)	3.91	3.67	64 µg/mL (≈ 224 µM)	256 µg/mL (≈ 897 µM)	256 µg/mL (≈ 897 µM)	MIC [9]: 256 µg/mL; MIC [20]: 256 µg/mL
COc1ccc(-n2nnnc2Nc2ccc(F)cc2)cc1	> 256 µg/mL	512 µg/mL	32 µg/mL	16 µg/mL	> 512 µg/mL	32 µg/mL	32 µg/mL	128 µg/mL (≈ 449 µM)	128 µg/mL (≈ 449 µM)	Non-Toxic	128 µg/mL (≈ 449 µM)	64 µg/mL (≈ 224 µM)	Non-Toxic	> 256 µg/mL	128 µg/mL (≈ 449 µM)	3.81	3.63	128 µg/mL (≈ 449 µM)	> 256 µg/mL	128 µg/mL (≈ 449 µM)	MIC [9]: 256 µg/mL; MIC [20]: 512 µg/mL
COc1ccc(Nc2nnnn2-c2ccccc2Br)cc1	> 256 µg/mL	256 µg/mL	16 µg/mL	256 µg/mL	> 512 µg/mL	128 µg/mL	16 µg/mL	> 256 µg/mL	> 256 µg/mL	Non-Toxic	> 256 µg/mL	> 256 µg/mL	Non-Toxic	> 256 µg/mL	> 256 µg/mL	3.98	3.92	> 256 µg/mL	> 256 µg/mL	> 256 µg/mL	MIC [9]: > 512 µg/mL; MIC [20]: > 512 µg/mL
COc1ccc(Nc2nnnn2-c2cccc(Br)c2)cc1	> 256 µg/mL	512 µg/mL	16 µg/mL	> 256 µg/mL	512 µg/mL	32 µg/mL	16 µg/mL	> 256 µg/mL	> 256 µg/mL	Non-Toxic	> 256 µg/mL	> 256 µg/mL	Non-Toxic	> 256 µg/mL	> 256 µg/mL	3.97	3.91	> 256 µg/mL	> 256 µg/mL	> 256 µg/mL	MIC [9]: 64 µg/mL; MIC [20]: 512 µg/mL
COc1ccc(Nc2nnnn2-c2ccc(F)cc2)cc1	> 256 µg/mL	512 µg/mL	8 µg/mL	512 µg/mL	256 µg/mL	64 µg/mL	8 µg/mL	128 µg/mL (≈ 449 µM)	256 µg/mL (≈ 897 µM)	Non-Toxic	128 µg/mL (≈ 449 µM)	64 µg/mL (≈ 224 µM)	Non-Toxic	256 µg/mL (≈ 897 µM)	64 µg/mL (≈ 224 µM)	3.99	3.84	64 µg/mL (≈ 224 µM)	256 µg/mL (≈ 897 µM)	256 µg/mL (≈ 897 µM)	MIC [9]: > 512 µg/mL; MIC [20]: > 512 µg/mL
COc1ccc(Nc2nnnn2-c2ccccc2Cl)cc1	256 µg/mL (≈ 848 µM)	256 µg/mL	8 µg/mL	128 µg/mL	512 µg/mL	32 µg/mL	8 µg/mL	64 µg/mL (≈ 212 µM)	256 µg/mL (≈ 848 µM)	Non-Toxic	128 µg/mL (≈ 424 µM)	64 µg/mL (≈ 212 µM)	Non-Toxic	256 µg/mL (≈ 848 µM)	64 µg/mL (≈ 212 µM)	4.00	3.99	64 µg/mL (≈ 212 µM)	256 µg/mL (≈ 848 µM)	256 µg/mL (≈ 848 µM)	MIC [9]: 512 µg/mL; MIC [20]: 128 µg/mL
O=C(O)c1cn(C2CC2)c2cc(N3CCNCC3)c(F)cc2c1=O [CIPROFLOXACIN]	< 0.0625 µg/mL							0.0625 µg/mL (≈ 0.189 µM)	< 0.0625 µg/mL		0.125 µg/mL (≈ 0.377 µM)	0.125 µg/mL (≈ 0.377 µM)		< 0.0625 µg/mL							
COc1cccc2c1C(=O)c1c(O)c3c(c(O)c1C2=O)C[C@@](O)(C(=O)CO)C[C@@H]3O[C@H]1C[C@H](N)[C@H](O)[C@H](C)O1 [DOXORUBICIN]																6.64	5.66				
